Broadly, the Kd is a measure of binding affinity in units of concentration. The low end stands for tighter binding, the high end for weaker binding.

The subject of one data set is human plasma proteins. The data set can be described thus: Human plasma protein binding by equilibrium dialysis with UPLC-MS/MS. Format: in vitro ADME. The following applies: for Kd at 72 h: human, human plasma (equilibrium dialysis against phosphate buffer); for maximum binding ability β: modified Scatchard equation, extract 1.2 to 60 μg/mL, human plasma, Pt 71.28 g/L. In outline: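 Blank human plasma was placed in 10 kDa dialysis bags (pre-soaked in pH 7.4 phosphate buffer) and dialysed at 4 °C for 72 h against buffer containing the aqueous plant extract (1.2–60 µg/mL). Inside-bag concentration gave total drug; outside gave free drug. Analysis was by UPLC–ESI-MS/MS after methanol/formic acid protein precipitation, with matrix-specific 1/x² weighted calibration. Parameters came from a modified Scatchard fit using Pt 71.28 g/L (Lowry) and plasma water 99.25%.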
Background: Equilibrium dialysis compares concentrations on both sides of a semipermeable membrane.

The nature of data set [1]: Analyte stability in human plasma and phosphate buffer. Format: in vitro ADME. The following applies: for time stable at ambient temperature / reduction of the concentration after three freeze–thaw cycles: QC samples; for time stable at ambient temperature: human plasma and phosphate buffer, three concentration levels; for reduction of the concentration after three freeze–thaw cycles: −20 °C to room temperature; for time stable in auto-sampler conditions: processed QC samples, 15 °C. In outline: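 Processed QC samples in human plasma and pH 7.4 phosphate buffer were tested at three concentration levels, three replicates each. Conditions were 6 h at ambient temperature, or three freeze (−20 °C)/thaw (room temperature) cycles followed by 24 h at 15 °C in the auto-sampler. Separately, samples were held 96 h at 4 °C. Mean UPLC–ESI-MS/MS concentrations were compared with freshly prepared QC samples.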

A value given as a limit tells only on which side of the number the result lay.

For the compound `O=c1cc(-c2ccc(O)c(O)c2)oc2c([C@@H]3O[C@H](CO)[C@@H](O)[C@H](O)[C@H]3O)c(O)cc(O)c12` [orientin], in the data set on human plasma proteins, the Kd at 72 h came out at 26.6 µM and the “maximum binding ability β” value turned out to be 2.685 µmol/g. Besides, in data set [1], the “time stable at ambient temperature” value is reported as “at least 6 h”, the “reduction of the concentration after three freeze–thaw cycles” value is given as less than 10% and the “time stable in auto-sampler conditions” value is not below 24 h.
In the same order, the values of `O=c1cc(-c2ccc(O)cc2)oc2c([C@@H]3O[C@H](CO)[C@@H](O)[C@H](O)[C@H]3O)c(O)cc(O)c12` [vitexin] are 19.7 µM, 1.650 µmol/g, “at least 6 h”, less than 10% and not below 24 h.
`C[C@@H]1O[C@@H](Oc2c(-c3ccc(O)c(O)c3)oc3cc(O)cc(O)c3c2=O)[C@H](O)[C@H](O)[C@H]1O` [quercitrin]: in the data set on human plasma proteins, the Kd at 72 h turned out to be 5.29 µM and the “maximum binding ability β” value stood at 0.6420 µmol/g. Moreover, in data set [1], the “time stable at ambient temperature” value is “at least 6 h”, the “reduction of the concentration after three freeze–thaw cycles” value is recorded as less than 10% and the “time stable in auto-sampler conditions” value is recorded as not below 24 h.

Values taken from paper PMC5761012 (Journal of Pharmaceutical Analysis, 2013).
